Assay outcomes: PubChem BioAssay, Johns Hopkins Ion Channel Center
KCNQ1 pot = potentiators or activators of KCNQ1 channel, primary screen, cell-based, thallium flux, high-throughput. Potassium voltage-gated channel subfamily KQT member 1 (Homo sapiens), P51787. CHO-K1 KCNQ1, thallium flux FluxOR fluorescence; active compounds read high. B-score at 10 µM. 0.35% of 310,000 active. AID 2648, 2010;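 active = fluorescence ratio B-score, a plate-corrected score, at least three library SD, with initial intensity B-score within 5 SD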
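Test system: CHO-K1 cells stably expressing KCNQ1 / Medium: assay buffer / Also added: depolarizing K+/Tl+ stimulus, K2SO4 and Tl2SO4 each 12.5 mM in 5x stock / Incubation: 90 min dye loading and 20 min compound exposure, both at room temperature / Signal: thallium influx via FluxOR fluorescence, kinetic imaging / Evaluation: B score of baseline-normalized fluorescence ratio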
KCNQ1 block = inhibitors of human KCNQ1 channel, primary screen, cell-based, thallium flux, high-throughput; Potassium voltage-gated channel subfamily KQT member 1 (Homo sapiens), P51787; CHO-K1 KCNQ1, FluxOR thallium flux fluorescence; active compounds read high; B-score at 10 µM; 1.3% of 310,000 active;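 active = compounds whose thallium flux B-score, printed positive for inhibition, exceeds three library SD while starting fluorescence stays within three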;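 also: channel opened by potassium depolarization with thallium stimulus after 20 min compound exposure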
Kir21 inh = inhibitors of mouse Kir2.1 inward-rectifier potassium channel; 0.85% of 310,000 active; HEK293-Kir2.1, FluxOR thallium flux fluorescence; active compounds read low; B-score at 10 µM;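 active = fluorescence ratio B-score at or below minus 3 SD of library scores, with starting-brightness B-score within 2 SD, cut at about -4.2 in these data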;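 also: channel flux triggered by added potassium and thallium sulfate stimulus; B-score of peak minus minimum fluorescence over baseline after thallium stimulus; more negative B-score means stronger Kir2.1 block with less thallium influx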
KCNK3 block = human KCNK3 channel inhibitors, primary screen, CHO cells, FluxOR thallium flux, B-score | FluxOR fluorescence; active compounds read low | AID 602410, 2012 | 0.84% of 340,000 active | Potassium channel subfamily K member 3 (Homo sapiens), O14649 | B-score at 10 µM;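 active = B-score under library mean minus 4 SD, starting fluorescence ratio at most library mean plus 5 SD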;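 also: more negative B-score means stronger inhibition of thallium flux through KCNK3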
KCNK9 inh = KCNK9 potassium channel inhibitors, primary screen, HEK293 cells, thallium flux; Potassium channel subfamily K member 9 (Homo sapiens), Q9NPC2; FluxOR thallium flux fluorescence; active compounds read low; B-score at 10 µM; 1.2% of 310,000 active;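 active = ratio B-score over 3 SD below the library mean, with starting fluorescence within 5 SD of its mean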;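 also: negative B-score means less thallium flux so channel inhibition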
hERG protect = hERG rescue from dofetilide block, primary screen, cell-based, CHO-hERG, FluxOR thallium flux, dofetilide IC70; dofetilide IC70 present; Voltage-gated inwardly rectifying potassium channel KCNH2 (Homo sapiens), Q12809; activation (rescue from dofetilide block), less the hit threshold, % at 10 µM; 0.51% of 310,000 active;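 active = activation above the mean of controls blocked by dofetilide plus 5 SD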;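 also: thallium influx through hERG after potassium depolarization seen as dye fluorescence rise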
Target sequence (Q12809 whole entry, looked up): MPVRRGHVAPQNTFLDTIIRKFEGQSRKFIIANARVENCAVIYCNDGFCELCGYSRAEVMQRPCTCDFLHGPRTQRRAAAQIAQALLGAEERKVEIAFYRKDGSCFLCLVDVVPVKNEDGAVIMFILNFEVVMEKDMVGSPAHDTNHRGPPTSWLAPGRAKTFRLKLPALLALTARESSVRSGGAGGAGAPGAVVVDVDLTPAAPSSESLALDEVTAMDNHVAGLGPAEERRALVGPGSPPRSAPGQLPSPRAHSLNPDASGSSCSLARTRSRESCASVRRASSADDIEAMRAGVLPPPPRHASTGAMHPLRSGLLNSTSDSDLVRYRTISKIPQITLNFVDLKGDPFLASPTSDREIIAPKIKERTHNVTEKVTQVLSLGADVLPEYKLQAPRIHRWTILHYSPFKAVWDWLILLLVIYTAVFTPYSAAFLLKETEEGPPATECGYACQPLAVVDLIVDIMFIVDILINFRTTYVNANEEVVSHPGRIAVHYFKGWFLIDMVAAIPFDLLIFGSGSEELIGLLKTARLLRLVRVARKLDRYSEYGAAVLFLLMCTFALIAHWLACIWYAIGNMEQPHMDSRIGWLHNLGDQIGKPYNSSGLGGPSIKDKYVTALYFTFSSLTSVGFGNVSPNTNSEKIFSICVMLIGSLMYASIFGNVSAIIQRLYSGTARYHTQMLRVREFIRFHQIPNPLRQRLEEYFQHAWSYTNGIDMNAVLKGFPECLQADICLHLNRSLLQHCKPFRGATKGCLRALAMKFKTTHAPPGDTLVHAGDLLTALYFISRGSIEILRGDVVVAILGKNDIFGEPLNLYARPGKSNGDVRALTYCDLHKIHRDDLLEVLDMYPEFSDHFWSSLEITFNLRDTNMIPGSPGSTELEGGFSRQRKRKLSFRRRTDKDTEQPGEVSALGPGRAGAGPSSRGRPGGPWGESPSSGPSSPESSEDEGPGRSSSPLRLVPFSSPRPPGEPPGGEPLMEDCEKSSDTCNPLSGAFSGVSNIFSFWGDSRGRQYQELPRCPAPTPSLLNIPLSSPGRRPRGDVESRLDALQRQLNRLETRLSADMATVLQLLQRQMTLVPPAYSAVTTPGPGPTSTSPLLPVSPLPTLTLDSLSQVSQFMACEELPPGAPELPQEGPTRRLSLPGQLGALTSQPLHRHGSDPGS
KCNQ1 block val = KCNQ1 potassium channel inhibitors, confirmation, cell-based, Tl flux, duplicate. shares compounds with KCNQ1 block. KCNQ1 cell line, FluxOR thallium flux fluorescence. inhibition, % at 10 µM. 93% of 1,600 active;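 active = primary screen active, with duplicate mean exceeding buffer control mean plus 3 SD of buffer wells, cut at about 28% in these data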
CHO KCNQ1 ctr = thallium flux effects in parental CHO cells, counter-screen for KCNQ1 inhibitor project, cell-based, Tl flux | shares compounds with KCNQ1 block | parental CHO-K1, FluxOR thallium flux fluorescence ratio; active compounds read low; zero means no signal rise above baseline | fluorescence ratio (Tl flux) at 10 µM | 21% of 1,600 active | AID 588366, 2011;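 active = mean of duplicate thallium-flux fluorescence ratios in parental host cells more than 5 SD below the buffer control mean, cut at about 0.38 in these data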;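 also: ratio is peak minus minimum fluorescence divided by baseline fluorescence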
KCNQ1 APC inh = KCNQ1 channel inhibitors, confirmation, orthogonal assay, cell-based, automated electrophysiology | shares compounds with KCNQ1 block | calls only at 10 µM | AID 624120, 2012 | KCNQ1-CHO cells, automated patch clamp current | 20% of 490 active;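 active = KCNQ1 current drop exceeding 3 SD of negative control wells, seen in both duplicate runs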;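 also: steady state current during a 2 s step from -80 to +40 mV; negative values mean current inhibition and positive values mean potentiation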
KCNQ2 spec = KCNQ2 channel inhibition, selectivity assay for KCNQ1 inhibitor project, cell-based; shares compounds with KCNQ1 block; KCNQ2 cells, FluxOR thallium flux fluorescence; inhibition, % at 10 µM; 71% of 1,600 active; AID 651746, 2012;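 active = mean percent inhibition of the KCNQ2 thallium signal more than 5 SD above the buffer-only control wells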;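 also: KCNQ2 expressed in CHO cells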
KCNQ1-KCNE1 inh = KCNQ1/KCNE1 channel inhibition, selectivity assay for KCNQ1 inhibitor project, CHO-K1 cells, thallium flux, FluxOR. shares compounds with KCNQ1 block. FluxOR thallium flux fluorescence. inhibition, % at 10 µM. 77% of 1,600 active. AID 652147, 2013;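 active = mean percent inhibition of duplicate wells above the buffer-only control mean plus 3 SD of those controls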
Of the large screens only hits and unclear results are named; the others gave an inactive call (follow-up assays come after a bar, where shown). Shown are actives, neighbours in structure and some others; about 3.7% of the full set was active somewhere.

Cc1ccc(NCCCn2cnc3c(OCc4ccccc4)ncnc32)cc1C	none (no result: KCNQ1 pot, KCNQ1 block, Kir21 inh, KCNK9 inh, hERG protect)
Cc1cc(C)nc(NC(=NCCc2c[nH]c3ccccc23)NC(=O)Nc2ccc(Cl)cc2)n1	KCNQ1 block 6 | KCNQ1 block val 48 | CHO KCNQ1 ctr inactive | KCNQ2 spec 88% | KCNQ1-KCNE1 inh 90%
Cc1nnsc1SCCNC(=O)Nc1ccc(Cl)cc1	KCNQ1 block 7 | KCNQ1 block val 67 | CHO KCNQ1 ctr inactive | KCNQ2 spec inactive | KCNQ1-KCNE1 inh 36%
CC(C)(C)c1csc(NC(=O)c2ccccc2O)n1	KCNQ1 block 9 | KCNQ1 block val 65 | CHO KCNQ1 ctr inactive | KCNQ2 spec inactive | KCNQ1-KCNE1 inh inactive
O=C(c1cnc2c(c1)COc1ccc(Cl)cc1-2)c1ccccc1O	none
O=C(NNC(=S)Nc1ccc(F)cc1)c1cccc([N+](=O)[O-])c1	none
COc1ccc2[nH]cc(CCn3ccc(O)c(C/C=C/c4ccccc4)c3=O)c2c1	none
CC(C)(C)c1cc(N)n2nc(C(C)(C)C)cc2n1	KCNQ1 block 11 | KCNQ1 block val 96.5 | CHO KCNQ1 ctr inactive | KCNQ1 APC inh active | KCNQ2 spec inactive | KCNQ1-KCNE1 inh 122.5%
O=C(Nc1ccc(Br)cc1)c1cccc(S(=O)(=O)Nc2cnc3ccccc3c2)c1	KCNQ1 block 6 | KCNQ1 block val 139 | CHO KCNQ1 ctr inactive | KCNQ2 spec inactive | KCNQ1-KCNE1 inh 58%
CC(=O)c1cccc(NC(=O)N2CCCC2C(=O)NCc2ccc3c(c2)OCO3)c1 (stereo unspecified)	KCNQ1 block 7 | KCNQ1 block val inactive | CHO KCNQ1 ctr inactive | KCNQ2 spec inactive | KCNQ1-KCNE1 inh inactive
Cc1onc(-c2c(Cl)cccc2Cl)c1C(=O)N1C(C)CCCC1C (stereo unspecified)	none
CN(CC(=O)Nc1ccccc1Br)C(=O)COc1ccc2ccccc2c1	none (no result: KCNQ1 pot, KCNQ1 block, Kir21 inh, KCNK9 inh, hERG protect)
O=C(c1cccc(C(F)(F)F)c1)N1CCC2(CC1)NCCc1[nH]cnc12	none
S=C(NCCc1ccc(Cl)cc1)NCc1ccccc1	KCNQ1 block 10, Kir21 inh -7.31 | KCNQ1 block val 63.0 | CHO KCNQ1 ctr inactive | KCNQ2 spec 74.0% | KCNQ1-KCNE1 inh 72.5%
CC(=O)N(c1ccccc1C)C1CCCC1	none
COc1cc(NC(=O)c2ccno2)cc(C(=O)Nc2cccc(C(F)(F)F)c2)c1	KCNQ1 block 9 | KCNQ1 block val 110 | CHO KCNQ1 ctr 0.35 | KCNQ2 spec 100% | KCNQ1-KCNE1 inh 163%
O=C(NNC(=O)c1ccco1)c1cccc(Br)c1	none
